High-throughput results as filed in PubChem BioAssay.
In the library only some 2.3% were active in any assay of this set; here they are far more common.
TRPC6 inhibitor – blocks the mouse TRPC6 cation channel; 310,000 compounds, 1.1% hits; AID 2553; B-score at 10 µM; HEK293-TRPC6, membrane potential dye, ACh-evoked depolarization; active compounds read low;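 active means B-score under library mean minus 3 SD, initial fluorescence not abnormally high, positive integrated signal ratio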;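 further: B-score derived from integrated fluorescence ratio over the kinetic read; more negative B-score means stronger inhibition of depolarization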
TRPC4 potent – allosterically enhances the mouse TRPC4 cation channel. HEK293 TRPC4beta/mu-opioid, DAMGO EC20, Fluo-4 Ca2+ flux; active compounds read high. B-score at 10 µM. 310,000 compounds, 0.42% hits. AID 2227;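 active means B-score of calcium response area above 5 SD of library B-scores, with initial fluorescence ratio within 5 SD of library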;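 further: B-score of integrated fluorescence ratio over time as area under calcium response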
Target sequence (Q9QUQ5 whole entry, looked up): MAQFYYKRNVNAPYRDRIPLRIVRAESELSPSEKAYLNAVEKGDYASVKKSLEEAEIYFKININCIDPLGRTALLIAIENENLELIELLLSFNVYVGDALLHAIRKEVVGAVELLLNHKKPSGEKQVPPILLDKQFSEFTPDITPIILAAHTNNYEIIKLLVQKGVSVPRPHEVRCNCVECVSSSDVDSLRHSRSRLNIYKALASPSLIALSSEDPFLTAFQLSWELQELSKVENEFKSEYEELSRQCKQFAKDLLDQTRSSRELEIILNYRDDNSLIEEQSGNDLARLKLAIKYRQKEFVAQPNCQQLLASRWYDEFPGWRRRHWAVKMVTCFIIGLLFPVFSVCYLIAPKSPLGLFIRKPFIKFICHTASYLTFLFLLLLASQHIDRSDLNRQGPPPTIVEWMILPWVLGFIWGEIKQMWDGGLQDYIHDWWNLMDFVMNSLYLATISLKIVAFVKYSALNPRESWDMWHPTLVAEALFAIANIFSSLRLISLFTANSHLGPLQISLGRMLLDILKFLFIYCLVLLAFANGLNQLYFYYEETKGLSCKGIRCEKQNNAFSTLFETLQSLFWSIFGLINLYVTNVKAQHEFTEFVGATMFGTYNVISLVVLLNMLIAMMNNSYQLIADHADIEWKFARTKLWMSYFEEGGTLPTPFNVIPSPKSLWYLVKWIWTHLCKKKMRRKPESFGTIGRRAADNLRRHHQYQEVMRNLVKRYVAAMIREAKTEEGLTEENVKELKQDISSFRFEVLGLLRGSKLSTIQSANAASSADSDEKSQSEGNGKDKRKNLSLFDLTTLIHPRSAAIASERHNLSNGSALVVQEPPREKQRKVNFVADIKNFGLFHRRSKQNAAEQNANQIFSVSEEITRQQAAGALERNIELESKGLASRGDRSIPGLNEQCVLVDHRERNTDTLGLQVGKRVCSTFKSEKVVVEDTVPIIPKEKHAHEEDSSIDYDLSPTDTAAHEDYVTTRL
TRPC4 agonist – opens the mouse TRPC4 cation channel; B-score at 10 µM; 310,000 compounds, 0.49% hits; Q9QUQ5; HEK293 TRPC4beta/mu-opioid, Fluo4 calcium fluorescence; active compounds read high;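 active means B-score above 5 SD of library B-scores, and initial fluorescence ratio not above library mean plus 5 SD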;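 further: positive B-score marks a calcium rise read as TRPC4 activation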
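Assay system – TRPC4beta and mu-opioid receptor HEK293 stable cells · Measured by – Fluo4 fluorescence, kinetic · Schedule – dye loading 45 min room temperature, 110 s kinetic read · Read-out – B-scored integrated calcium fluorescence ratio · Controls – buffer and maximal DAMGO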
TRPC4 inh – blocks the mouse TRPC4 cation channel | Q9QUQ5 | HEK293 TRPC4beta/mu-opioid, DAMGO-evoked Fluo4 calcium flux; active compounds read low | B-score at 10 µM | 300,000 compounds, 0.39% hits | AID 2247;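 active means B-score over 3 SD under the library average, no early fluorescence shift, positive overall ratio signal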
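Material: HEK293 cells with stable TRPC4beta plus mu-opioid receptor expression / Probe or stimulus: DAMGO in two steps, submaximal then maximal / Compound: single concentration per test compound / Technique: kinetic Fluo4 fluorescence imaging of calcium influx / Read-out: per-well B score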
TRPC6 act – mouse TRPC6 channel activation. Q61143. HEK293-TRPC6 membrane potential dye fluorescence; active compounds read high. B-score at 10 µM. 310,000 compounds, 0.13% hits. AID 2550;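 active means B-score of the integrated fluorescence ratio above library mean plus 3 SD, and starting fluorescence ratio within library mean plus 5 SD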;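 further: higher score means more depolarization so channel activation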
TRPC4 spec 2 – second selectivity test of TRPC6 inhibitors: effect on mouse TRPC4; shares compounds with TRPC6 inhibitor; HEK293 TRPC4/MOR, membrane potential dye fluorescence; channel activated by saturating DAMGO dose; inhibition, % at 10 µM; 920 compounds, 42% hits; AID 2776;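 active means compounds whose fluorescence signal differed from control wells by over 3 SD, either direction, in both duplicate plates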
TRPC4 spec – tests whether TRPC6 inhibitors also affect mouse TRPC4 | HEK293 TRPC4/mu-opioid, membrane potential fluorescence | activity change, negative = inhibition, % at 10 µM | shares compounds with TRPC6 inhibitor | 920 compounds, 61% hits;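 active means rise or fall in signal beyond 3 SD of buffer-only wells in both replicate plates, either sign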;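 further: integrated kinetic ratio of fluorescence range over baseline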
HEK293 MPD ctr 2-1 – second counter-screen for TRPC6 inhibitors: parental HEK293 cells. 920 compounds, 31% hits. signal change vs control, % at 10 µM. shares compounds with TRPC6 inhibitor. parental HEK293 membrane potential dye fluorescence; maximal acetylcholine challenge after compound addition;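 active means membrane potential signal moving either way by over 3 SD of the maximum-effect control, in both duplicate plates, meaning non-specific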
HEK293 MPD ctr-1 – checks TRPC6 inhibitor effects in parental HEK293 cells; shares compounds with TRPC6 inhibitor; 920 compounds, 60% hits; parental HEK293 membrane potential dye fluorescence; membrane potential signal change, % at 10 µM;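 active means membrane potential signal shifting up or down by more than 3 SD of buffer-only wells, on both duplicate plates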
HEK293 MPD ctr-2 – counter-screen for TRPC6 modulators: effect in parental HEK293 cells. shares compounds with TRPC6 inhibitor. membrane potential dye fluorescence. membrane potential signal change, % at 10 µM. 2,400 compounds, 51% hits;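 active means membrane potential signal moves up or down beyond 5 SD from buffer-only wells, on both duplicate plates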
HEK293 MPD ctr 2-2 – second check of TRPC6 modulator effects in parental HEK293 cells | shares compounds with TRPC6 inhibitor | membrane potential dye fluorescence; after compound, maximal acetylcholine stimulation | inhibition, % at 10 µM | 2,400 compounds, 14% hits | AID 488926;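 active means membrane potential signal drops by more than 5 SD from the mean control signal, in both duplicate plates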;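 further: plate controls were acetylcholine ECmax control wells for no effect and buffer only wells for full effect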
TRPC4/MOR mod – tests whether TRPC6 modulators also affect mouse TRPC4 | shares compounds with TRPC6 inhibitor | HEK293 TRPC4/mu-opioid, membrane potential fluorescence | percent change from control (negative = decrease, positive = increase), % at 10 µM | 2,400 compounds, 69% hits | AID 488927;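 active means membrane potential signal moved up or down beyond 5 SD of buffer control wells, in both duplicate plates, actives on both sides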;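 further: plate controls were assay buffer wells for no effect and DAMGO maximal-effect wells for full effect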
TRPC4 ctr inh 2 – second check of whether TRPC6 modulators also affect mouse TRPC4 | 2,400 compounds, 55% hits | shares compounds with TRPC6 inhibitor | HEK293 TRPC4/mu-opioid, membrane potential dye fluorescence; stimulated with maximal-effect DAMGO | inhibition, % at 10 µM;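 active means drop in membrane potential signal beyond 5 SD of the control wells in both duplicate plates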;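 further: TRPC4 counter screen for TRPC6 hits run under conditions tuned for TRPC6 not TRPC4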
TRPC6 block conf – mouse TRPC6 inhibitor confirmation; AID 488960; inhibition, % at 10 µM; shares compounds with TRPC6 inhibitor; HEK293-TRPC6, membrane potential dye, ACh-evoked depolarization; 3,300 compounds, 43% hits;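 active means fluorescence ratio falls more than 5 SD below the full-stimulation control mean, in both duplicate runs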;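 further: integrated fluorescence ratio of peak minus minimum over baseline after agonist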
TRPC6 act confirm – confirmation of mouse TRPC6 activators; shares compounds with TRPC6 inhibitor; 2,800 compounds, 11% hits; HEK293-TRPC6 membrane potential dye fluorescence, FDSS; AID 488961; activation, % at 10 µM;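 active means ratio signal rise beyond 5 SD above unstimulated control wells' mean, seen in both duplicate runs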;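 further: plate controls were buffer EC0 wells for no effect and acetylcholine ECmax response for full effect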
* = called active by the depositor; i = inactive; nt = no result shown.

SMILES	TRPC6 inhibitor	TRPC4 potent	TRPC4 agonist	TRPC4 inh	TRPC6 act	TRPC4 spec 2	TRPC4 spec	HEK293 MPD ctr 2-1	HEK293 MPD ctr-1	TRPC6 block conf	TRPC6 act confirm	others
COc1ccc(Br)cc1S(=O)(=O)Nc1ncccc1C	i	i	i	i	i	nt	nt	nt	nt	nt	nt
COc1cc(/C=N/N2CCN(Cc3ccc(C)cc3)CC2)cc(OC)c1O	i	i	i	i	i	nt	nt	nt	nt	nt	nt
O=C(N/N=C/c1cc(Br)cc(Br)c1O)c1cccc(S(=O)(=O)N2CCOCC2)c1	-5.7*	i	i	i	i	nt	nt	nt	nt	i	i	HEK293 MPD ctr-2=i;HEK293 MPD ctr 2-2=i;TRPC4/MOR mod=26%*;TRPC4 ctr inh 2=i
CN1C=C/C(=C\c2cc[n+](C)c3ccccc23)c2ccccc21	-5.8*	i	i	i	i	nt	nt	nt	nt	i	i	HEK293 MPD ctr-2=-265%*;HEK293 MPD ctr 2-2=i;TRPC4/MOR mod=-27%*;TRPC4 ctr inh 2=32%*
O=C(NCCCn1ccnc1)c1cc2cc([N+](=O)[O-])ccc2oc1=O	-5*	i	i	i	i	nt	nt	nt	nt	i	i	HEK293 MPD ctr-2=-83%*;HEK293 MPD ctr 2-2=i;TRPC4/MOR mod=-15%*;TRPC4 ctr inh 2=i
CN1CCN(c2ncccc2S(=O)(=O)N2CCCCC2)CC1	-7*	i	i	i	i	i	-0.1%*	-41%*	0.9%*	78%*	i
NCCSc1c(-c2ccc(F)cc2)[nH]c2ccccc12	-6*	i	i	i	i	nt	nt	nt	nt	77%*	i	HEK293 MPD ctr-2=i;HEK293 MPD ctr 2-2=i;TRPC4/MOR mod=i;TRPC4 ctr inh 2=83%*
O=C(C[n+]1ccc(Cc2ccccc2)cc1)Nc1ccc([N+](=O)[O-])cc1Cl	-7.6*	i	i	i	i	i	-27%*	i	-334%*	i	i
CCCCNC(=O)N1CCc2[nH]c3ccccc3c2C1	-6.1*	i	i	i	i	nt	nt	nt	nt	72%*	nt	HEK293 MPD ctr-2=i;HEK293 MPD ctr 2-2=i;TRPC4/MOR mod=i;TRPC4 ctr inh 2=i
O=C(Nc1ccc(Cl)c(Cl)c1)N1N=CCC1c1ccccc1 (stereo not drawn)	i	i	i	i	i	nt	nt	nt	nt	nt	nt
CCOc1cc(/C=C2\SC(=NC)N(C)C2=O)cc(Cl)c1OC(C)=O	-5*	i	i	i	i	nt	nt	nt	nt	i	i	HEK293 MPD ctr-2=i;HEK293 MPD ctr 2-2=i;TRPC4/MOR mod=i;TRPC4 ctr inh 2=i
CC(Nc1nc(-c2ccccc2O)nc2ccccc12)c1ccccc1 (stereo not drawn)	i	i	i	i	i	nt	nt	nt	nt	nt	nt
CCOC(=O)C1CCCN(CC(=O)Nc2c(F)c(F)c(F)c(F)c2F)C1 (stereo not drawn)	i	i	i	i	i	nt	nt	nt	nt	nt	nt
